Data on 5 molecules can be found in paper PMC4278051 (Journal of Breast Cancer, 2014).

Broadly, the Ki is a dissociation constant, usually derived from enzyme kinetics or from competition with a known ligand. Read a low Ki as higher affinity. As usually defined, the EC50 is the midpoint of the concentration-response curve. Low readings indicate an effect from little substance, high ones a need for much substance.

The target in assay [1] is transient receptor potential vanilloid 1 (Homo sapiens, UniProt Q8NER1). As to the kind of experiment: Competition. Conditions: inhibition of 1.2 nM ^3[H]RTX binding, MCF-7 membranes, Cheng-Prussoff.
transient receptor potential vanilloid 1, sequence (Q8NER1 whole entry): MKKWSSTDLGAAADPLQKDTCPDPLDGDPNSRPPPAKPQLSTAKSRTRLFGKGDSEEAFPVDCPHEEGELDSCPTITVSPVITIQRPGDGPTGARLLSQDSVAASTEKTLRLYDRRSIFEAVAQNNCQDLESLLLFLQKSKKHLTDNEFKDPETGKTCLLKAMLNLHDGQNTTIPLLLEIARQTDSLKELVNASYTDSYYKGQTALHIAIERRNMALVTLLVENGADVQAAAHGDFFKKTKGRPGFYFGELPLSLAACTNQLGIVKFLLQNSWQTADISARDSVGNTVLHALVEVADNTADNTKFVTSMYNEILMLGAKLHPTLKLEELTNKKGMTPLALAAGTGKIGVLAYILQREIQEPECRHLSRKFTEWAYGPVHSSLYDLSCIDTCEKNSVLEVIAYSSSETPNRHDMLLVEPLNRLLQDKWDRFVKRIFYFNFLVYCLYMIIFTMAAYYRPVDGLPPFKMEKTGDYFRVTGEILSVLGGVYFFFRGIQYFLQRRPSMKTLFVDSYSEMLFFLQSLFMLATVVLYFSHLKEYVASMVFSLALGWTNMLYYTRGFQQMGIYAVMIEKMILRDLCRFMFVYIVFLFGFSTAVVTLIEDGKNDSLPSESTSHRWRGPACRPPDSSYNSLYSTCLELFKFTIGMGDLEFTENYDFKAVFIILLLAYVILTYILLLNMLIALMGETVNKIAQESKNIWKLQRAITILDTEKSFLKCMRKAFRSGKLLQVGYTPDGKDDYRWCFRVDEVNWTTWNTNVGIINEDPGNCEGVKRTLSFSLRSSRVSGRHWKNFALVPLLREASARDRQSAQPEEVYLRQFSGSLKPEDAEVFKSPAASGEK
Assay [2] has as its target T1, TRPV1 (Homo sapiens, UniProt Q8NER1). As to the kind of experiment: Inhibition of RTX induced ^45Ca^2+ uptake by antagonists in MCF-7. In kind it is cell-based. Conditions: in the presence of RTX 2 nM, n=4.
The test system of the next assay is MCF-7 cells. Nature of the assay: MTT reduction proliferation assay. In kind it is cell-based, human. Conditions: 2, 24, 48 and 72 hours; for MCF-7 cell growth rate / viability compared to the controls (MTT): increasing concentrations (10^-10-10^-4 M capsaicin, capsazepine; 10^-10-10^-6 M RTX, 5-I-RTX), p<0.05, n=6. A digest of the protocol:
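MCF-7 cells grown in DMEM with 20% FBS were seeded at 5×10^3 cells/100 µL in 96-well plates. Cells were exposed to test compound at increasing concentrations (10-10 up to 10^-4 or 10^-6 M, by compound) and assayed at 2, 24, 48 and 72 h. MTT was added for 4 h at 37 °C, 5% CO2, and formazan was dissolved in DMSO for 10 min at RT. OD was read at 570 nm (n=6, mean±SEM) and analysed by Kruskal-Wallis with Dunn post-test.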
A general note: Tetrazolium assays rely on reduction of a dye to a coloured formazan, in cell work by metabolically active cells.

In assay [3] the test system is TRPV1. Conditions: ref 23 (Rigoni et al.); cited from earlier work.
Assay [4] addresses T1, TRPV1. Nature of the assay: ^45Ca^2+ uptake assay, stimulation by agonists in MCF-7. The following applies: for E max of Ca^2+ uptake: 20 minutes at 37℃, 10^-11-10^-3 M, n=4. In kind it is cell-based.

T1 sequence (Q8NER1 whole entry): as above

For the molecule `C=C(C)[C@]12C[C@@H](C)[C@@]34O[C@](Cc5ccccc5)(O[C@@H]1[C@@H]3C=C(COC(=O)Cc1cc(I)c(O)c(OC)c1)C[C@]1(O)C(=O)C(C)=C[C@@H]41)O2` [5-I-RTX, 5-iodoresiniferatoxin], in assay [1], the affinity corresponds to a Ki of 0.056 nM. Also, the “E max of Ca^2+ influx inhibition” value on TRPV1 [2] turned out to be 108.3%. The “MCF-7 cell growth rate / viability compared to the controls (MTT)” value in the assay with MCF-7 cells is “significant decrease”. Moreover, the “Potency relative to the antagonist capsazepine (times more potent)” value in the assay with TRPV1 [3] is reported as 20.
On TRPV1 [4], `CCCCC/C=C\C/C=C\C/C=C\C/C=C\CCCC(=O)NCCO` [Anandamide, anandamide] showed an EC50 of 110 nM. Moreover, at TRPV1 [4] (^45Ca^2+ uptake), the “Agonist character at TRPV1 expressed in MCF-7, from E max of calcium uptake” value is recorded as “full agonist” and the “E max of Ca^2+ uptake” value is recorded as 557.0 cpm.
Regarding `COc1cc(CNC(=O)CCCC/C=C/C(C)C)ccc1O` [Capsaicin, capsaicin], at TRPV1 [4] (^45Ca^2+ uptake), the “E max of Ca^2+ uptake” value turned out to be 478.8 cpm. For the same molecule, the “MCF-7 cell growth rate / viability compared to the controls (MTT)” value in the assay with MCF-7 cells is “significant decrease”.
In the case of `Oc1cc2c(cc1O)CN(C(=S)NCCc1ccc(Cl)cc1)CCC2` [Capsazepine, capsazepine], the “MCF-7 cell growth rate / viability compared to the controls (MTT)” value in the assay on MCF-7 cells is “significant decrease”.
Consider `C=C(C)[C@]12C[C@@H](C)[C@@]34O[C@](Cc5ccccc5)(O[C@@H]1[C@@H]3C=C(COC(=O)Cc1ccc(O)c(OC)c1)C[C@]1(O)C(=O)C(C)=C[C@@H]41)O2` [RTX, resiniferatoxin], for which a half-maximal effect on TRPV1 [4] (EC50) was put at 24 nM. For the same molecule, the “E max of Ca^2+ uptake” value at TRPV1 [4] (^45Ca^2+ uptake) amounted to 777.0 cpm. Besides, in the assay on MCF-7 cells, the “Time dependence of MCF-7 growth inhibition (MTT)” value is reported as “time-dependent behavior” and the “MCF-7 cell growth rate / viability compared to the controls (MTT)” value is “significant decrease”.
